# Experimental data published in paper PMC3645320 (Biochimica et biophysica acta, 2011).
# Read-outs that look alike come from different tables or passages of the source.
# Tests used:
# [1] = target: W60dA human recombinant thrombin (Homo sapiens, UniProt P00734, W413A); assay: HPLC-based kinetic assay of FXIII; assay type: biochemical; conditions: W60dA thrombin relative to WT thrombin
# [2] = target: T1, E217A human recombinant thrombin (Homo sapiens, UniProt P00734, E592A); conditions: E217A thrombin relative to WT thrombin; ref [37]; cited from earlier work
# [3] = target: Y60aA human recombinant thrombin (Homo sapiens, UniProt P00734, Y410A); assay: HPLC-based kinetic assay of FXIII; assay type: biochemical; conditions: Y60aA thrombin relative to WT thrombin
# [4] = target: T2, L99A human recombinant thrombin (Homo sapiens, UniProt P00734, L459A); conditions: ref [37], cited from earlier work
# [5] = target: T3, W215A human recombinant thrombin (Homo sapiens, UniProt P00734, W590A); conditions: W215A thrombin relative to WT thrombin; ref [37]; cited from earlier work
# [6] = target: T3, W215A human recombinant thrombin; assay: HPLC-based kinetic assay of FXIII; assay type: biochemical; conditions: W215A thrombin relative to WT thrombin
# [7] = target: T2, L99A human recombinant thrombin; assay: HPLC-based kinetic assay of FXIII; assay type: biochemical; conditions: L99A thrombin relative to WT thrombin
# [8] = target: T1, E217A human recombinant thrombin; assay: HPLC-based kinetic assay of FXIII; assay type: biochemical; conditions: E217A thrombin relative to WT thrombin
# Method in brief: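 Recombinant human E217A thrombin (over 90% active by hirudin titration) at 33.6 or 78.4 nM depending on peptide, acting on acetylated/amidated FXIII (28–41) segment peptides at 100–3000 μM. Conditions: 50 mM H3PO4, 100 mM NaCl, 0.1% PEG, pH 7.4, 25 °C. Timed aliquots quenched in 12.5% H3PO4. FXIII (28–37) product measured by RP-HPLC against a calibration curve.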
Substance,decrease in kcat [1],decrease in kcat [2],increase in Km [2],increase in Km [3],decrease in kcat ([4]; L99A thrombin relative to WT thrombin),"Km and kcat (in words) ([4]; L99A thrombin, relative to WT thrombin or across the V34X series)",decrease in kcat/Km [5],decrease in kcat [6],Km (in words) [1],decrease in kcat [7],loss in kcat [8],decrease in kcat/Km [6]
Ac-TVELQGVVPRGVNL-NH2 [FXIII (28–41) V34 AP],3 fold,≤ 2 fold,3–4 fold,2 fold,3 fold,highest Km values of the IIa L99A series,4 fold,,,,,
Ac-TVELQGPVPRGVNL-NH2 [FXIII (28–41) V34P AP],1.3 fold,,,,,,,2 fold,,,,
Ac-TVELQGLVPRGVNL-amide (Ac-TVELQGLVPRGVNL-NH2) [FXIII (28–41) V34L AP],,≤ 2 fold,3–4 fold,2 fold,,,,,,,,
Ac-TVELQGFVPRGVNL-NH2 [FXIII (28–41) V34F AP],4 fold,,,,,,,3 fold,comparable to that of WT thrombin,2 fold,2 fold,3 fold
